From paper PMC3869895 (Investigational New Drugs, 2013)
“Also recorded” adds a separate entry of the source.

What was measured:
[1] = tested on: patients with advanced solid tumors; experiment: Phase I 3+3 dose escalation: dose limiting toxicities and adverse events; format: in vivo, human
[2] = Pharmacokinetic analysis of total and unbound RO4929097 in serial plasma; format: in vivo, human
[3] = tested on: advanced solid tumors; experiment: Antitumor activity by RECIST 1.1; format: in vivo, human; conditions: with gemcitabine
Summary of the method: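 Oral test compound once daily on days 1–3, 8–10, […] and 22–24 of 28-day cycles, fasting, with IV gemcitabine 1,000 mg/m2 on days 1, 8 and 15. Measurable disease required. Radiographic restaging every 2 cycles, scored by RECIST 1.1. Prolonged stable disease means stable disease for 4 or more months. Treatment continued until unacceptable toxicity, progression, withdrawal or study completion.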

[4] = stated as given in discussion; no reference given; cited from earlier work
[5] = tested on: gamma secretase; conditions: cited from earlier work
[6] = tested on: xenograft models; conditions: intermittent and daily dosing in xenograft models; cited from earlier work
[7] = in vitro; rather than overt cell death; no reference given; cited from earlier work
[8] = tested on: circulating angiogenesis factors; conditions: in vitro; cited from earlier work
[9] = cited from earlier work
[10] = dose level 3 (45 mg) + gemcitabine, CTCAE v4

CC(C)(C(=O)NCC(F)(F)C(F)(F)F)C(=O)N[C@@H]1C(=O)Nc2ccccc2-c2ccccc21 [RO4929097]
DLT Event ([1]; dose level 2 (30 mg) + gemcitabine): Transaminitis
Grade of DLT event Transaminitis ([1]; dose level 2 (30 mg) + gemcitabine, CTCAE v4): 3
DLT Event ([1]; dose level 3 (45 mg) + gemcitabine): Transaminitis; also recorded: Maculopapular rash
Grade of DLT event Maculopapular rash [1, 10]: 3
Grade of DLT event Transaminitis [1, 10]: 3
DLT Event ([1]; dose level 4 (90 mg) + gemcitabine): Transaminitis
Grade of DLT event Transaminitis ([1]; dose level 4 (90 mg) + gemcitabine, CTCAE v4): 3
Grade of DLT event <75 % RO doses ([1]; dose level 4 (90 mg) + gemcitabine, secondary to prolonged neutropenia): 3
maximum tolerated dose ([1]; in combination with gemcitabine, exceeded at this dose): < 90 mg
autoinduction (Day 10: Day 1 total and free AUC 0-24) ([2]; dose levels 45 and 90 mg): presence of autoinduction
day 10: day 1 areas under the curve ([2]; with increasing dose levels): below 1
stable disease > 4 months (prolonged stable disease), number of patients ([3]; 18 patients enrolled): 3 patients
Best response (RECIST 1.1) ([3]; one patient with nasopharyngeal carcinoma, 45 mg dose level): partial response
half-life [4]: approximately 20 h
inhibition of gamma secretase [5]: potent inhibitor
antitumor activity [6]: demonstrates antitumor activity
cell phenotype [7]: more flattened phenotype
expression of circulating angiogenesis factors [8]: reduce the expression
protein binding [9]: highly protein bound
